Assay results: ChEMBL document CHEMBL5712904 (Cancers (Basel), 2018)
Each block holds one compound with its values, some of them ahead of it. The source made the active and inactive calls. The calls are words filed in the database; no cut-off is given here.

How the values were obtained:
SK-OV-3 [1] = assay: Upregulation of GLUT1 in human SK-OV-3 cells at 0.25 mM after 24 hrs by immunoblotting analysis; assay type: functional, cell-based
OVCAR-3 [2] = assay: Upregulation of GLUT1 in human OVCAR-3 cells at 0.25 mM after 24 hrs by immunoblotting analysis; assay type: functional, cell-based
SK-OV-3 [3] = assay: […] of glycolysis in human SK-OV-3 cells ssessed as decrease in conversion of D-[5-3H(N)]-glucose to 3H2O at 0.25 mM incubated for 24 hrs by liquid scintillation counting; assay type: functional, cell-based
Outline: (§1)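 Medium was acidified to 0.2 N HCl, and 3H2O was allowed to diffuse into water for 3 days before scintillation counting. Results are given as % glucose conversion/5 × 10^5 cells/6 h, triplicates.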

OVCAR-3 [4] = assay: […] of glycolysis in human OVCAR-3 cells ssessed as decrease in conversion of D-[5-3H(N)]-glucose to 3H2O at 0.25 mM incubated for 24 hrs by liquid scintillation counting; assay type: functional, cell-based; outline: as §1
SK-OV-3 [5] = assay: Upregulation of GLUT1 in human SKOV-3 cells at 2 mM after 24 hrs by immunoblotting analysis; assay type: functional, cell-based
OVCAR-3 [6] = assay: Upregulation of GLUT1 in human OVCAR-3 cells at 2 mM after 24 hrs by immunoblotting analysis; assay type: functional, cell-based
SK-OV-3 [7] = assay: […] of glycolysis in human SK-OV-3 cells ssessed as decrease in conversion of D-[5-3H(N)]-glucose to 3H2O at 2 mM incubated for 24 hrs by liquid scintillation counting; assay type: functional, cell-based; outline: as §1
OVCAR-3 [8] = assay: […] of glycolysis in human OVCAR-3 cells ssessed as decrease in conversion of D-[5-3H(N)]-glucose to 3H2O at 2 mM incubated for 24 hrs by liquid scintillation counting; assay type: functional, cell-based; outline: as §1
SK-OV-3 [9] = assay: Upregulation of GLUT1 in human SK-OV-3 cells at 50 nM after 24 hrs by immunoblotting analysis; assay type: functional, cell-based
OVCAR-3 [10] = assay: Upregulation of GLUT1 in human OVCAR-3 cells at 50 […] after 24 hrs by immunoblotting analysis; assay type: functional, cell-based
SK-OV-3 [11] = assay: […] of glycolysis in human SK-OV-3 cells ssessed as decrease in conversion of D-[5-3H(N)]-glucose to 3H2O at 50 nM incubated for 24 hrs by liquid scintillation counting; assay type: functional, cell-based; outline: as §1
OVCAR-3 [12] = assay: […] of glycolysis in human OVCAR-3 cells ssessed as decrease in conversion of D-[5-3H(N)]-glucose to 3H2O at 50 nM incubated for 24 hrs by liquid scintillation counting; assay type: functional, cell-based; outline: as §1
SK-OV-3 [13] = assay: Antiproliferative activity against human SK-OV-3 cells assessed as reduction in number of cells at 25 to 75 nM after 24 hrs; assay type: functional, cell-based; settings: dose 25-75 nM
Outline: (§2)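 Cells were grown in 12-well plates in RPMI 1640 with 10% FBS and treated with 0, 25, 50 or 75 nM inhibitor for 24 h. They were then trypsinized and counted with a Coulter counter. Data are mean ± SD of triplicates.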

OVCAR-3 [14] = assay: Antiproliferative activity against human OVCAR-3 cells assessed as reduction in number of cells at 25 to 75 nM after 24 hrs; assay type: functional, cell-based; settings: dose 25-75 nM; outline: as §2
SK-OV-3 [15] = assay: Antiproliferative activity against human SK-OV-3 cells assessed as reduction in number of cells at 75 nM after 24 to 72 hrs; assay type: functional, cell-based; settings: time 24-72 hrs
Outline: (§3)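 For 72-h growth curves, cells in 12-well plates in RPMI 1640 with 10% FBS were grown with or without 75 nM inhibitor. Cell numbers were determined by Coulter counting after trypsinization. Data are mean ± SD of triplicates.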

OVCAR-3 [16] = assay: Antiproliferative activity against human OVCAR-3 cells assessed as reduction in number of cells at 75 nM after 24 to 72 hrs; assay type: functional, cell-based; settings: time 24-72 hrs; outline: as §3
HEY [17] = assay: Antiproliferative activity against human HEY cells assessed as reduction in number of cells at 75 nM after 24 to 72 hrs; assay type: functional, cell-based; settings: time 24-72 hrs; outline: as §3
A2780 [18] = assay: Antiproliferative activity against human A2780 cells assessed as reduction in number of cells at 75 nM after 24 to 72 hrs; assay type: functional, cell-based; settings: time 24-72 hrs; outline: as §3
OVCAR-3 [19] = assay: Antiproliferative activity against human OVCAR-3 cells assessed as reduction in cell viability after 72 hrs by MTT assay; assay type: functional, cell-based; settings: OVCAR-3, 72 h
Outline: (§4)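 Cells in RPMI 1640 with 10% FBS were exposed to inhibitor over a range up to 10 µM for 72 h. Viability was read by MTT staining with absorbance at 570 nm, and IC50 was obtained by curve fitting. Data are mean ± SD of triplicates, representative of 3 independent experiments.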

SK-OV-3 [20] = assay: Antiproliferative activity against human SK-OV-3 cells assessed as reduction in cell viability after 72 hrs MTT assay; assay type: functional, cell-based; settings: SK-OV-3, 72 h; outline: as §4
HEY [21] = assay: Antiproliferative activity against human HEY cells assessed as reduction in cell viability after 72 hrs MTT assay; assay type: functional, cell-based; outline: as §4
SK-OV-3 [22] = assay: Antiproliferative activity against human SK-OV-3 cells assessed as decrease in number of colonies at 75nM after 3 weeks by crystal violet staining based assay; assay type: functional, cell-based
Outline: (§5)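 Soft agar colony assay: wells pre-coated with 0.6% agar in complete medium, with cells overlaid in medium containing 0.3% agar. Fresh 0.3% agar medium was added every 3–5 days. Inhibitor was 75 nM for SKOV-3 and OVCAR-3. After 3 weeks, colonies were crystal violet stained and counted above 100 μm diameter (SKOV-3, A2780) or 50 μm (OVCAR-3), reported as colonies per well.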

OVCAR-3 [23] = assay: Antiproliferative activity against human OVCAR-3 cells assessed as decrease in number of colonies at 75nM after 3 weeks by crystal violet staining based assay; assay type: functional, cell-based; outline: as §5
HEY [24] = assay: Antiproliferative activity against human HEY cells assessed as decrease in number of colonies at 75nM after 3 weeks by crystal violet staining based assay; assay type: functional, cell-based
A2780 [25] = assay: Antiproliferative activity against human A2780 cells assessed as decrease in number of colonies at 75nM after 3 weeks by crystal violet staining based assay; assay type: functional, cell-based; outline: as §5
SK-OV-3 [26] = assay: Antitumor activity against human SK-OV-3 cells xenografted in NSG mouse assessed as reduction tumor volume at 4.5 mg/kg/day, po for 4 weeks relative to control; assay type: functional; set-up: scale not given: the % may be the effect or the level left
Outline: (§6)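 Female NSG mice aged 6–7 weeks received 4 × 10^6 SKOV-3 cells in serum-free medium s.c. on the right flank. At about 100 mm3, mice were grouped 5 per group and gavaged daily at 0, 1.5, 3 or 4.5 mg/kg for 28 days. Caliper volume was calculated as lw2/2, with body weights tracked and endpoint tumors weighed; mean ± SD.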

SK-OV-3 [27] = assay: Antitumor activity against human SK-OV-3 cells xenografted in NSG mouse assessed as reduction tumor weight at 4.5 mg/kg/day, po for 4 weeks relative to control; assay type: functional; set-up: scale not given: the % may be the effect or the level left; outline: as §6
[28] = Toxicity in NSG mouse xenografted with SK-OV-3 cells assessed as reduction in body weight at 4.5 mg/kg/day, po for 4 weeks relative to control; assay type: organism-based; set-up: scale not given: the % may be the effect or the level left; settings: in vivo, 672 h; outline: as §6
[29] = Antitumor activity against human derived High-grade serous ovarian cancer cell xenografted in NSG mouse model of OVC-PDX2 assessed as decrease in tumor volume at 4 mg/kg/day, po 30 days relative to control; assay type: functional, Ovarian carcinoma cell; set-up: scale not given: the % may be the effect or the level left; settings: time 30 day
Outline: (§7)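 Serous ovarian carcinoma fragments of 1–2 mm3 were implanted s.c. on the right flank of 6–8-week female NSG mice and re-passaged at about 1 cm3. At an average of 100 mm3, mice were grouped 5 per group and gavaged with 4 mg/kg/day for 30 days. Caliper volume was calculated as lw2/2, with body weight monitored and endpoint xenografts weighed.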

[30] = Antitumor activity against human derived High-grade serous ovarian cancer cell xenografted in NSG mouse model of OVC-PDX3 assessed as decrease in tumor volume at 4 mg/kg/day, po 30 days relative to control; assay type: functional, Ovarian carcinoma cell; set-up: scale not given: the % may be the effect or the level left; settings: time 30 day; outline: as §7
[31] = Antitumor activity against human derived High-grade serous ovarian cancer cell xenografted in NSG mouse model of OVC-PDX2 assessed as decrease in tumor weight at 4 mg/kg/day, po 30 days relative to control; assay type: functional, Ovarian carcinoma cell; set-up: scale not given: the % may be the effect or the level left; settings: time 30 day; outline: as §7
[32] = Antitumor activity against human derived High-grade serous ovarian cancer cell xenografted in NSG mouse model of OVC-PDX3 assessed as decrease in tumor weight at 4 mg/kg/day, po 30 days relative to control; assay type: functional, Ovarian carcinoma cell; set-up: scale not given: the % may be the effect or the level left; settings: time 30 day; outline: as §7
[33] = Toxicity in NSG mouse xenografted with human derived High-grade serous ovarian cancer cell model of OVC-PDX2 assessed as reduction in body weight at 4 mg/kg/day, po for 30 days relative to control; assay type: organism-based; settings: in vivo, 720 h, time 30 day; outline: as §7
[34] = Toxicity in NSG mouse xenografted with human derived High-grade serous ovarian cancer cell model of OVC-PDX3 assessed as reduction in body weight at 4 mg/kg/day, po for 30 days relative to control; assay type: organism-based; settings: in vivo, 720 h, time 30 day; outline: as §7
A2780 [35] = assay: Antiproliferative activity against human A2780 cells assessed as reduction in cell viability up to 2 uM after 72 hrs by MTT assay; assay type: functional, cell-based; outline: as §4
SK-OV-3 [36] = assay: Antiproliferative activity against human SK-OV-3 cells assessed as decrease in size colonies at 75nM after 3 weeks by crystal violet staining based assay; assay type: functional, cell-based; outline: as §5
OVCAR-3 [37] = assay: Antiproliferative activity against human OVCAR-3 cells assessed as decrease in size of colonies at 75nM after 3 weeks by crystal violet staining based assay; assay type: functional, cell-based; outline: as §5
HEY [38] = assay: Antiproliferative activity against human HEY cells assessed as decrease in size of colonies at 75nM after 3 weeks by crystal violet staining based assay; assay type: functional, cell-based
A2780 [39] = assay: Antiproliferative activity against human A2780 cells assessed as decrease in size of colonies at 75nM after 3 weeks by crystal violet staining based assay; assay type: functional, cell-based; outline: as §5

SMILES: CCOC(=O)[C@@]1(CCCCCCOc2ccc(Cl)cc2)CO1
- Activity (SK-OV-3 [1]): Active
- Activity (OVCAR-3 [2]): Active
- Activity (SK-OV-3 [3]): Active
- Activity (OVCAR-3 [4]): Active

SMILES: CN(C)C(=N)NC(=N)N
- Activity (SK-OV-3 [5]): Active
- Activity (OVCAR-3 [6]): Active
- Activity (SK-OV-3 [7]): Active
- Activity (OVCAR-3 [8]): Active

SMILES: COc1ccc([C@@H](O)[C@@H](C)Oc2ccc([C@H]3O[C@H](c4ccc(O[C@H](C)[C@H](O)c5ccc6c(c5)OCO6)c(OC)c4)[C@H](C)[C@H]3C)cc2OC)cc1OC
- Activity (SK-OV-3 [9]): Active
- Activity (OVCAR-3 [10]): Active
- Activity (SK-OV-3 [11]): Active
- Activity (OVCAR-3 [12]): Active

- IC50 (OVCAR-3 [19]): 60 nM
- IC50 (SK-OV-3 [20]): 188 nM
SMILES: Cc1c(NC(=O)c2cc(C(N)=O)nc3cc(F)ccc23)c(C(F)(F)F)nn1Cc1ccc(C#N)cc1 [BAY-876]
- Activity (SK-OV-3 [13]): Dose-Dependent Effect
- Activity (OVCAR-3 [14]): Dose-Dependent Effect
- Activity (SK-OV-3 [15]): Active
- Activity (OVCAR-3 [16]): Active
- Activity (HEY [17]): Active
- Activity (A2780 [18]): inactive
- IC50 (HEY [21]): 1000 nM
- Activity (SK-OV-3 [22]): Active
- Activity (OVCAR-3 [23]): Active
- Activity (HEY [24]): Active
- Activity (A2780 [25]): inactive
- Activity (SK-OV-3 [26]): 68%
- Activity (SK-OV-3 [27]): 66%
- Activity [28]: 18%
- Activity [29]: >60%
- Activity [30]: >60%
- Activity [31]: 50%
- Activity [32]: 71%
- Activity [33]: Non-Toxic
- Activity [34]: Non-Toxic
- Activity (A2780 [35]): inactive
- Activity (SK-OV-3 [36]): Active
- Activity (OVCAR-3 [37]): Active
- Activity (HEY [38]): Active
- Activity (A2780 [39]): inactive
